Measurements gathered from unrelated publications.
Lines come from different studies, so protocols differ.
Effect on: cell growth or viability

| SMILES | cell line | method | time | CC50 [µM] |
| --- | --- | --- | --- | --- |
| Nc1ccn(C[C@@H](CO)OCP(=O)(O)O)c(=O)n1 | HFF | ATP luminescence | 14 days | 60 |
| CCN(CC)CCNC(=O)CN1C(=O)Cc2c([nH]c3ccc(Br)cc23)-c2ccc(Cl)cc21 | J774 | WST-1 | 24 h | ≤ 10 |
| O=c1[nH]c2sc3c(c2c(=O)n1O)CCN(Cc1ccccc1)C3 | HFF | MTS | 7 days | > 50 |
| NCCCCNC(=O)CN1C(=O)Cc2c([nH]c3ccc(Br)cc23)-c2ccc(Cl)cc21 | J774 | WST-1 | 24 h | ≥ 100 |
| O=c1[nH]c2cc(-c3ccc(Cl)cc3)sc2c(=O)n1O | HFF | MTS | 7 days | > 50 |
| NCCNC(=O)CN1C(=O)Cc2c([nH]c3ccc(Br)cc23)-c2ccc(Cl)cc21 | J774 | WST-1 | 24 h | ≥ 100 |
| CC1CCCN(S(=O)(=O)c2nc(-c3ccc(Br)cc3)oc2-c2ccc(Cl)cc2)C1 (stereo not shown) | HFF | ATP luminescence |  | 41.9 |
| CN(C)c1ccc(C(=C2C=CC(=[N+](C)C)C=C2)c2ccc(N(C)C)cc2)cc1 | J774 | ATP luminescence | 72 h | 4.91 |
| Nc1nc(O)c2ncn(COC(CO)CO)c2n1 | HFF | ATP luminescence |  | > 150 |
| O=C1c2ccccc2C(c2ccccc2F)C(=O)N1O (stereo not shown) | HFF | MTS | 7 days | 26 |
| Cc1ccc(S(=O)(=O)c2nc(S(=O)(=O)NCc3ccccc3)sc2Cl)cc1 | HFF | ATP luminescence |  | 106 |
| O=C(CN1C(=O)Cc2c([nH]c3ccc(Br)cc23)-c2ccc(Cl)cc21)NCCN1CCCCC1 | J774 | WST-1 | 24 h | ≤ 10 |
| O=c1[nH]c2cc(-c3ccc(Cl)cc3)ccc2c(=O)n1O | HFF | MTS | 7 days | > 50 |
